Experiments:
[1] = molecular target: T1, 5-hydroxytryptamine receptor 1A (Rattus norvegicus, UniProt P19327); test: Displacement of [3H]-8-OH-DPAT from 5-HT1A receptor in Sprague-Dawley rat brain cortex after 30 mins liquid scintillation spectrometer; assay type: tissue-based, Cerebral cortex
T1 sequence (P19327 whole entry): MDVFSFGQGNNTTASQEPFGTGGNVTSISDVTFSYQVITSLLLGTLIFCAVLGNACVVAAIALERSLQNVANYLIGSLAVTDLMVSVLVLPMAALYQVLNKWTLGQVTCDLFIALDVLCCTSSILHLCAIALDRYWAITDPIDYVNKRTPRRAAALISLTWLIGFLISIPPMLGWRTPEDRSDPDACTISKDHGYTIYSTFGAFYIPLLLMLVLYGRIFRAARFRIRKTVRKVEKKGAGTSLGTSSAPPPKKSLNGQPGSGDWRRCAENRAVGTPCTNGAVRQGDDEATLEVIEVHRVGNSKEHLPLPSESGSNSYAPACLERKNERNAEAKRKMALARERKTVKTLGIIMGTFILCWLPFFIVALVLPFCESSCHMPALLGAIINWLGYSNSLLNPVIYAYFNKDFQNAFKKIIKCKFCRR
Method in brief: (§1)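 Radioligand competition binding. Compounds were dissolved in ethanol or in 5% DMSO, and blank runs checked 5% DMSO for interference with binding. Six test-compound concentrations, each in triplicate, gave IC50 values by curve fitting. Ki was calculated by Cheng–Prusoff, Ki = IC50/(1 + S/KD), where S is the hot-ligand concentration and KD came from Scatchard analysis for each labeled ligand.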

[2] = molecular target: T2, 5-hydroxytryptamine receptor 2C (Rattus norvegicus, UniProt P08909); test: Displacement of [3H]mesulergine from 5-HT2C receptor in Sprague-Dawley rat brain cortex after 15 mins; method in brief: as §1
T2 sequence (P08909 whole entry): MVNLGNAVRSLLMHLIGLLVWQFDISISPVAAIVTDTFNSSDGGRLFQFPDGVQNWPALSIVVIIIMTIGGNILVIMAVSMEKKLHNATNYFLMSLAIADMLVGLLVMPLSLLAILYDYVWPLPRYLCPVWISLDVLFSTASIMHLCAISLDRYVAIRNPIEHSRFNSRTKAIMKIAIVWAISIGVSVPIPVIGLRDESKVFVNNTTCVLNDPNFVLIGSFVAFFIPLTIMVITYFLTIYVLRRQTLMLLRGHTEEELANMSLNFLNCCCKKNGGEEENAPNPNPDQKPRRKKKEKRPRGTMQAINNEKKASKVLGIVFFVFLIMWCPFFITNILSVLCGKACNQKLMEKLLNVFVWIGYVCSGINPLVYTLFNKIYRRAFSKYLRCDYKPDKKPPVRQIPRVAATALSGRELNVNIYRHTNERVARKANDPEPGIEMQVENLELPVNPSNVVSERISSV

[3] = molecular target: 5-hydroxytryptamine receptor 2A (Rattus norvegicus, UniProt P14842); test: Displacement of [3H]ketanserin hydrochloride from 5-HT2A receptor in Sprague-Dawley rat brain cortex after 15 mins; method in brief: as §1
D(1A) dopamine receptor = D(1A) dopamine receptor (Rattus norvegicus, UniProt P18901); test: Displacement of [3H]SCH-23390 from dopamine D1 receptor in rat striatum after 15 mins by liquid scintillation counting; method in brief: as §1
D(2) dopamine receptor = D(2) dopamine receptor (Rattus norvegicus, UniProt P61169); test: Displacement of [3H]spiperone from dopamine D2 receptor in rat striatum after 15 mins by liquid scintillation counting; method in brief: as §1
[4] = molecular target: T3, Adrenergic receptor alpha-1 (Rattus norvegicus, UniProt P15823+P23944+P43140); test: Displacement of [3H]prazosin from alpha1 adrenergic receptor in rat striatum after 30 mins by liquid scintillation counting; details: in the assay text read “rat brain cortex” for “rat striatum”; method in brief: as §1
T3 sequence (P15823 whole entry): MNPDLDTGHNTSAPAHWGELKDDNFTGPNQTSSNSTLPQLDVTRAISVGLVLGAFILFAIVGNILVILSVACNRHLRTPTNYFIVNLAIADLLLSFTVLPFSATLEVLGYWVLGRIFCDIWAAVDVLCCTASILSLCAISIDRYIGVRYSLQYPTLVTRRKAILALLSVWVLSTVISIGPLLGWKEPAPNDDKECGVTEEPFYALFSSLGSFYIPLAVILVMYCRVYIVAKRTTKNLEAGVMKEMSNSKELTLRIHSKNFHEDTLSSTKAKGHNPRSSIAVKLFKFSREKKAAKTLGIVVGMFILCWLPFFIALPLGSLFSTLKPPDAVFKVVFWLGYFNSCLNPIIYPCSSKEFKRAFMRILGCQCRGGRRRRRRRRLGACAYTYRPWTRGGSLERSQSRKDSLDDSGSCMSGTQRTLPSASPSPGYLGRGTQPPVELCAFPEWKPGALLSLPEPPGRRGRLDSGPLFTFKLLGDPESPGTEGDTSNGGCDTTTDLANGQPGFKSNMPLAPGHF
T3 sequence (P23944 whole entry): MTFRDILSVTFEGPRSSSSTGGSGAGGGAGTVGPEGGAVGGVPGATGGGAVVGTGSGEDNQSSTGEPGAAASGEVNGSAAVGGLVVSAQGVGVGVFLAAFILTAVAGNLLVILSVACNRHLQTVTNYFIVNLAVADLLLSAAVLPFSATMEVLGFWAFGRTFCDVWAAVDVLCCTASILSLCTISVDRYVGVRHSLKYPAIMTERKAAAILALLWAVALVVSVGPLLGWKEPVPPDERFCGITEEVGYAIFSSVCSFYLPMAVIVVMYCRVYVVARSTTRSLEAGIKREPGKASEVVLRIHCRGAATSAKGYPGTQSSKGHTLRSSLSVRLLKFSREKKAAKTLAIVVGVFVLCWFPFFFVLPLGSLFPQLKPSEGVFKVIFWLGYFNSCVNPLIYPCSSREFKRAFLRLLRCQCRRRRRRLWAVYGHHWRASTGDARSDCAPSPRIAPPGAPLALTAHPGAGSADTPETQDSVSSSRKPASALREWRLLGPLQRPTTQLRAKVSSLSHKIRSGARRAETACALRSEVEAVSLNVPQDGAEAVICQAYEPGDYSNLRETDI
T3 sequence (P43140 whole entry): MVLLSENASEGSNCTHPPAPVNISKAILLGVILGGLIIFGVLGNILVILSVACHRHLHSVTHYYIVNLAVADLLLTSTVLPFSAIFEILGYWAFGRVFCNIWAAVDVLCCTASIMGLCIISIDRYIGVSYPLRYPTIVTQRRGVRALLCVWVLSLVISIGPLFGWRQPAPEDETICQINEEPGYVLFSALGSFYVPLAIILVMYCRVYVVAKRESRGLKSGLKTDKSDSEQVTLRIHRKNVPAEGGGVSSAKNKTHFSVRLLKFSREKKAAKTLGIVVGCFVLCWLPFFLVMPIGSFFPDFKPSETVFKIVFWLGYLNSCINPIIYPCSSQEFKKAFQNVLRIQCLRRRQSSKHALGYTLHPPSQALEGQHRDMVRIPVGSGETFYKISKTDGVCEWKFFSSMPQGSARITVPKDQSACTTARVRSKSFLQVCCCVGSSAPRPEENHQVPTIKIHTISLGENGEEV

[5] = molecular target: T4, Adrenergic receptor alpha-2 (Rattus norvegicus, UniProt P22086+P19328+P22909); test: Displacement of [3H]yohimbine from alpha 2 adrenergic receptor in rat brain cortex after 30 mins by liquid scintillation counting; assay type: tissue-based; method in brief: as §1
T4 sequence (P22086 whole entry): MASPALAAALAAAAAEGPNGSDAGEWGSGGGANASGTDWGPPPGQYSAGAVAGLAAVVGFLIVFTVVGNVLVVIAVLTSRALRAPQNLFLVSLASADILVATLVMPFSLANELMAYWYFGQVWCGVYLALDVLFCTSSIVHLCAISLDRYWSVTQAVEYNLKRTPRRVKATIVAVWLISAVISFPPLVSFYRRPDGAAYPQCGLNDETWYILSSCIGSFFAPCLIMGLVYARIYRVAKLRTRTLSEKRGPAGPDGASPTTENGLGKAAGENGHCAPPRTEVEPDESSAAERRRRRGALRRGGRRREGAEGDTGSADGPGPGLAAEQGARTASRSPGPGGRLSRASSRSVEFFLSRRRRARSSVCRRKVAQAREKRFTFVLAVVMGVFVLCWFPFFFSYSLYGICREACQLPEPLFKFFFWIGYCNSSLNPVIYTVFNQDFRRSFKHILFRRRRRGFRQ
T4 sequence (P19328 whole entry): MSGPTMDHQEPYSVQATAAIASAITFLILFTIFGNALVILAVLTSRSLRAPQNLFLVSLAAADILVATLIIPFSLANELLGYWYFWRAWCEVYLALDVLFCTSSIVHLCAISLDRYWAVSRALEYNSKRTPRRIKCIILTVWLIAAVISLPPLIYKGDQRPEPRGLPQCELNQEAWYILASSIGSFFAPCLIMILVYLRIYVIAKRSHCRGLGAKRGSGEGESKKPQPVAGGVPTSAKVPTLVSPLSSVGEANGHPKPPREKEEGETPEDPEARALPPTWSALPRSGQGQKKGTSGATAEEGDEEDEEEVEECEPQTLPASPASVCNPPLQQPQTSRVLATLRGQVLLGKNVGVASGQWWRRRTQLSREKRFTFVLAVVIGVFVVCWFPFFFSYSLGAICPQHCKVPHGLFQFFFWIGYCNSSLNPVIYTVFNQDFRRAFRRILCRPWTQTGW
T4 sequence (P22909 whole entry): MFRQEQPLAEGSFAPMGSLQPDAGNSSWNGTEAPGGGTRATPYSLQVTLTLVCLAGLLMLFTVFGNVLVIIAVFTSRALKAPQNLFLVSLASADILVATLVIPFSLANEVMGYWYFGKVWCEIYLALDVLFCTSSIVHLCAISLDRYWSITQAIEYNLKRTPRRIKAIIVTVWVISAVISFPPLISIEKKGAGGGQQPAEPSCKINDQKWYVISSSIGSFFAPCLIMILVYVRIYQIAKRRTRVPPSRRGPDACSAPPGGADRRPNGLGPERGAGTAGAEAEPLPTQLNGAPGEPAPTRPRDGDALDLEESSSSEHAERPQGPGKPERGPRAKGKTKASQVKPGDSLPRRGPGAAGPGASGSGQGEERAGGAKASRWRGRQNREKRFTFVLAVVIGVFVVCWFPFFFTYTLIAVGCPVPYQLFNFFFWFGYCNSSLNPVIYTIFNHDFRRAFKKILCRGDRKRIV

Chain of 5-hydroxytryptamine receptor 2A (P14842 whole entry): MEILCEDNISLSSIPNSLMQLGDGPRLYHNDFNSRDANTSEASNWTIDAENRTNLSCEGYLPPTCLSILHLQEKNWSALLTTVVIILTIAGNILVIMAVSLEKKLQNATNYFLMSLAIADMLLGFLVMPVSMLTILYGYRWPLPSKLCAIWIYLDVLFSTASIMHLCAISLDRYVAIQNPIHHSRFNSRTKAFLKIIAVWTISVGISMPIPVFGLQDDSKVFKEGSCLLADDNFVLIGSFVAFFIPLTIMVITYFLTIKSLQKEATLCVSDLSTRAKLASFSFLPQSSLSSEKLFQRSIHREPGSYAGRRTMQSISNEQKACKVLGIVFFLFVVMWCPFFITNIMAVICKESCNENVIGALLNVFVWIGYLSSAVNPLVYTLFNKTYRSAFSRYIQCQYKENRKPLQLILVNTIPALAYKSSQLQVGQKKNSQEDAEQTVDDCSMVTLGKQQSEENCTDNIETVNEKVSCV
Chain of D(2) dopamine receptor (P61169 whole entry): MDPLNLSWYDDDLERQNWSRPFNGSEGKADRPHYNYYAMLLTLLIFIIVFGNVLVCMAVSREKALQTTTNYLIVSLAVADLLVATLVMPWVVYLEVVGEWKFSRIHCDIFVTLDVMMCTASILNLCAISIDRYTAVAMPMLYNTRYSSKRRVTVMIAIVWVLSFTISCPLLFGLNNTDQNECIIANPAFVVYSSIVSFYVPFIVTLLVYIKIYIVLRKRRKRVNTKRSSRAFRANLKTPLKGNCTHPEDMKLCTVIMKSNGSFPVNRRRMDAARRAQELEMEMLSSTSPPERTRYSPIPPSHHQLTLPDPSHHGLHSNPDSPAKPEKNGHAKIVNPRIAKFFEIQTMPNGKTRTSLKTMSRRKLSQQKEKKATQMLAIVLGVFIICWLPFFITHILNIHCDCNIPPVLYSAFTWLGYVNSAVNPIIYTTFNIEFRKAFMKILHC
Chain of D(1A) dopamine receptor (P18901 whole entry): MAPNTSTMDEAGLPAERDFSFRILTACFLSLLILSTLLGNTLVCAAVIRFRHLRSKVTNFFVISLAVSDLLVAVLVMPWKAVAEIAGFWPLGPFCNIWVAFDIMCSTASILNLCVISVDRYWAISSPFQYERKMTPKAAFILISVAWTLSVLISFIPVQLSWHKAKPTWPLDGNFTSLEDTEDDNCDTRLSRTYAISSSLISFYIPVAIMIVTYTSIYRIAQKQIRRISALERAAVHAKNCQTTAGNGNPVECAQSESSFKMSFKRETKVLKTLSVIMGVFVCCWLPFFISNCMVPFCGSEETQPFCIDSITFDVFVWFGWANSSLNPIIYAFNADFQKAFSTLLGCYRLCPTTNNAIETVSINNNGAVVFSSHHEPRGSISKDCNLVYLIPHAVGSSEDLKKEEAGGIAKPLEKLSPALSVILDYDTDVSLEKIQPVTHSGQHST

Ki [1]	Ki [2]	Ki [3]	Ki ([3]; read-out: Ki)	Ki ([1]; read-out: Ki)	Ki (D(1A) dopamine receptor)	Ki (D(2) dopamine receptor)	Ki [4]	Ki [5]	Ki ([2]; read-out: Ki)	SMILES
Not Active	Not Active	Not Active								C=CCN1CCN(CCCN/C(=N\C#N)c2ccncc2)CC1
Not Active	Not Active		> 10000 nM							COCCN1CCN(CCCN/C(=N\C#N)c2ccncc2)CC1
	Not Active		> 10000 nM	6.17 nM	1630 nM	> 10000 nM	912 nM	> 10000 nM		N#C/N=C(\NCCCN1CCN(c2cccc(Cl)c2)CC1)c1ccncc1
	Not Active		32.1 nM	141 nM						N#C/N=C(\NCCCN1CCN(c2cccc(C(F)(F)F)c2)CC1)c1ccncc1
	Not Active	Not Active		172 nM						N#C/N=C(\NCCCN1CCN(c2ncccn2)CC1)c1ccncc1
	Not Active	Not Active		0.038 nM	> 10000 nM	> 10000 nM	> 10000 nM	> 10000 nM		N#C/N=C(\NCCCN1CCN(c2ccccn2)CC1)c1ccncc1
			1900 nM	21.3 nM	> 10000 nM	> 10000 nM	190 nM	516 nM	11.5 nM	CCOc1ccccc1N1CCN(CCCN/C(=N\C#N)c2ccncc2)CC1
Not Active	Not Active		> 10000 nM							N#C/N=C(\NCCCN1CCN(c2ccccc2C#N)CC1)c1ccncc1
	Not Active		> 10000 nM	101 nM						Cc1cccc(N2CCN(CCCN/C(=N\C#N)c3ccncc3)CC2)c1C
	Not Active		> 10000 nM	166 nM						N#C/N=C(\NCCCN1CCN(c2ccccc2Cl)CC1)c1ccncc1
	Not Active		> 10000 nM	1.47 nM	> 10000 nM	> 10000 nM	> 10000 nM	2570 nM		COc1ccccc1N1CCN(CCCN/C(=N\C#N)c2ccncc2)CC1

SMILES	Ki [1]	Ki [2]	Ki [3]	Ki ([3]; read-out: Ki)	Ki ([1]; read-out: Ki)	Ki (D(1A) dopamine receptor)	Ki (D(2) dopamine receptor)	Ki [4]	Ki [5]	Ki ([2]; read-out: Ki)
CCOCCN1CCN(CCCN/C(=N\C#N)c2ccncc2)CC1		Not Active	Not Active		> 10000 nM					
COc1ccc(N2CCN(CCCN/C(=N\C#N)c3ccncc3)CC2)cc1		Not Active		> 10000 nM	> 10000 nM					
N#C/N=C(\NCCCN1CCN(Cc2ccc3c(c2)OCO3)CC1)c1ccncc1		Not Active		> 10000 nM	> 10000 nM					
N#C/N=C(\NCCCN1CCN(C(=O)c2ccco2)CC1)c1ccncc1		Not Active		> 10000 nM	> 10000 nM					

From ChEMBL document CHEMBL1157888, “New 5-HT(1A) receptor ligands containing a N'-cyanoisonicotinamidine nucleus: synthesis and in vitro pharmacological evaluation” (Bioorg Med Chem Lett, 2010)
